Source: ChEMBL document CHEMBL1143831, “Small molecule inhibitors of aggregation indicate that amyloid beta oligomerization and fibrillization pathways are independent and distinct” (J Biol Chem, 2007)
Structures can show the parent of a compound that is named as a salt. Calls of active or inactive are those of the source. The rule behind the calls is not given here.

What was measured:
[1] = Inhibition of synthetic amyloid beta-42 oligomerization by ELISA
[2] = Inhibition of synthetic amyloid beta42 oligomer formation by Western blot
Method in brief: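 Aβ42 (NaOH stock, 45 µM final) incubated in PBS pH 7.4, 0.02% sodium azide at room temperature without stirring for 5 days, with compound at 300 µM in DMSO; vehicle controls at 1% DMSO. Aliquots were mixed 1:1 with 2x SDS sample buffer, boiled 5 min, and run on 4-20% Tris-HCl gels. The gels were transferred to nitrocellulose and probed with A11 anti-oligomer antibody, with 6E10 also used.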

[3] = Inhibition of synthetic amyloid beta-42 fibrillation at 300 uM by light scattering analysis relative to control
Method in brief: (§1)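 Aβ42 (45 µM final) from 2 mM NaOH stock, diluted into 10 mM HEPES, 100 mM NaCl, 0.02% sodium azide, pH 7.4; stirred at room temperature 4 days with compound in DMSO (controls 1% DMSO). Turbidity at 400 nm, corrected by the 400 nm reading of supernatant after 14,000 rpm, 30 min centrifugation; triplicate, relative to control.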

[4] = Inhibition of synthetic amyloid beta-42 fibrillation at 30 uM by light scattering analysis relative to control; method in brief: as §1
[5] = Inhibition of synthetic amyloid beta-42 fibrillation at 30 uM by ThT fluorescence analysis relative to control
Method in brief: (§2)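 Aβ42 (45 µM final) from 2 mM NaOH stock, sonicated, diluted into 10 mM HEPES, 100 mM NaCl, 0.02% sodium azide, pH 7.4; stirred at room temperature 4 days with compound in DMSO (controls 1% DMSO). Aliquot mixed with 3 µM ThT; ex 442 nm, em 482 nm; corrected with parallel protein-free reactions; triplicate, % of control.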

[6] = Inhibition of synthetic amyloid beta42 fibrillation at 300 uM by ThT fluorescence analysis relative to control; method in brief: as §2

| Compound | IC50 [1] | Activity [2] | also measured |
| --- | --- | --- | --- |
| CO[C@H]1/C=C/O[C@@]2(C)Oc3c(C)c(O)c4c(O)c(cc(O)c4c3C2=O)NC(=O)/C(C)=C\C=C\[C@H](C)[C@H](O)[C@@H](C)[C@@H](O)[C@@H](C)[C@H](OC(C)=O)[C@@H]1C [RIFAMYCIN] | 31.6 µM | inactive | – |
| O=C1C=Cc2ccccc2C1=O [1,2-NAPHTHOQUINONE] | 11.5 µM | inactive | – |
| O=c1cc2oc3cc(O)c(-c4ccc(O)cc4O)cc3nc-2cc1-c1ccc(O)cc1O [LACMOID] | 25.5 µM | inactive | – |
| CNc1ccc2nc3ccc(N)cc3[s+]c2c1 [AZURE C] | 0.09 µM | inactive | – |
| O=C1C=CC(=O)c2c(O)cccc21 [JUGLONE] | 67.6 µM | Active | – |
| COc1cccc2c1C(=O)c1c(O)c3c(c(O)c1C2=O)C[C@@](O)(C(C)=O)C[C@@H]3O[C@H]1C[C@H](N)[C@H](O)[C@H](C)O1 [DAUNORUBICIN HYDROCHLORIDE] | 7.48 µM | inactive | – |
| O=S1(=O)OC(c2ccc(O)cc2)(c2ccc(O)cc2)c2ccccc21 [PHENOLSULFONPHTHALEIN] | 426 µM | – | – |
| C1CCSC1 [TETRAHYDROTHIOPHENE] | 122 µM | Active | – |
| COc1cc(-c2ccc(/N=N/c3ccc4c(S(=O)(=O)O)cc(S(=O)(=O)O)c(N)c4c3O)c(OC)c2)ccc1/N=N/c1ccc2c(S(=O)(=O)O)cc(S(=O)(=O)O)c(N)c2c1O [CHICAGO SKY BLUE SODIUM] | 2.58 µM | inactive | – |
| CCN(CC)c1ccc2c(-c3ccccc3C(C)=O)c3ccc(=[N+](CC)CC)cc-3oc2c1 | 310 µM | – | – |
| O=c1c(O)c(-c2cc(O)c(O)c(O)c2)oc2cc(O)cc(O)c12 [MYRICETIN] | 107 µM | Active | – |
| O=C(c1ccccc1O)c1ccccc1O [2,2'-DIHYDROXYBENZPHENONE] | 244 µM | – | – |
| O=C(O)c1ccccc1-c1c2cc(Br)c(=O)c(Br)c-2oc2c(Br)c(O)c(Br)cc12 [EOSIN Y SODIUM] | 2790 µM | – | – |
| COc1cc(/C=C/C(=O)CC(=O)/C=C/c2ccc(O)c(OC)c2)ccc1O [CURCUMIN] | 361 µM | – | – |
| CETRIMIDE [listing 1 of 2 here] | 15.9 µM | – | – |
| N,N,N-trimethylhexadecan-1-aminium bromide | – | inactive | Activity [3]: inactive; Activity [4]: Active; inhibition [5]: 9.8%; inhibition [6]: 0.5% |
| CC(Cc1ccc(O)c(O)c1)C(C)Cc1ccc(O)c(O)c1 (stereo not given) [NORDIHYDROGUAIARETIC ACID] | 14.5 µM | inactive | – |
| OCCN1CCN(CCCN2c3ccccc3Sc3ccc(Cl)cc32)CC1 [PERPHENAZINE] | 26.1 µM | – | – |
| CN(C)[C@@H]1C(O)=C(C(=O)NCN2CCCC2)C(=O)[C@@]2(O)C(O)=C3C(=O)c4c(O)cccc4[C@@](C)(O)[C@H]3C[C@@H]12 [ROLITETRACYCLINE] | 1.87 µM | inactive | – |
| COc1ccc2nc3cc(Cl)ccc3c(NC(C)CCCN(CCCl)CCCl)c2c1 (stereo not given) | 2050 µM | – | – |
| CETRIMIDE [listing 2 of 2 here] | – | inactive | Activity [3]: inactive; inhibition [5]: 112%; inhibition [6]: 0.7% |
| COc1ccc2c(c1)c(CC(=O)O)c(C)n2C(=O)c1ccc(Cl)cc1 [INDOMETHACIN] | 958 µM | – | – |
| CCN(CCO)c1ccc(/N=N/c2sc3cc(OC)ccc3[n+]2C)cc1 [BASIC BLUE 41] | 0.12 µM | inactive | – |
| Nc1c(/N=N/c2ccc(-c3ccc(/N=N/c4cc(S(=O)(=O)O)c5ccccc5c4N)cc3)cc2)cc(S(=O)(=O)O)c2ccccc12 [CONGO RED] | 10 µM | inactive | – |
| Cc1ccc2ccc3ccc(C)nc3c2n1 [NEOCUPROINE] | 17.4 µM | inactive | – |
| C=C1c2c(Cl)ccc(O)c2C(=O)C2=C(O)[C@]3(O)C(=O)C(C(N)=O)=C(O)[C@@H](N(C)C)[C@@H]3[C@@H](O)[C@H]12.O=C(O)c1cc(S(=O)(=O)O)ccc1O [MECLOCYCLINE SULFOSALICYLATE] | 0.25 µM | inactive | – |
| COc1cccc(C=O)c1O | 6.15 µM | inactive | – |
